Results: ChEMBL document CHEMBL1128248, “C-9 and N-substituted analogs of cis-(3aR)-(-)-2,3,3a,4,5,9b-hexahydro-3- propyl-1H-benz[e]indole-9-carboxamide: 5-HT1A receptor agonists with various degrees of metabolic stability” (J Med Chem, 1995)
Active and inactive are the calls of the source. No cut-off for these calls is given here.

Experiments:
[1] = target: T1, 5-hydroxytryptamine receptor 1A (Rattus norvegicus, UniProt P19327); assay: In vitro displacement of radioactively labeled ligand [3H]8-OH-DPAT from 5-hydroxytryptamine 1A receptor site in CHO cells; assay type: cell-based
T1 sequence (P19327 whole entry): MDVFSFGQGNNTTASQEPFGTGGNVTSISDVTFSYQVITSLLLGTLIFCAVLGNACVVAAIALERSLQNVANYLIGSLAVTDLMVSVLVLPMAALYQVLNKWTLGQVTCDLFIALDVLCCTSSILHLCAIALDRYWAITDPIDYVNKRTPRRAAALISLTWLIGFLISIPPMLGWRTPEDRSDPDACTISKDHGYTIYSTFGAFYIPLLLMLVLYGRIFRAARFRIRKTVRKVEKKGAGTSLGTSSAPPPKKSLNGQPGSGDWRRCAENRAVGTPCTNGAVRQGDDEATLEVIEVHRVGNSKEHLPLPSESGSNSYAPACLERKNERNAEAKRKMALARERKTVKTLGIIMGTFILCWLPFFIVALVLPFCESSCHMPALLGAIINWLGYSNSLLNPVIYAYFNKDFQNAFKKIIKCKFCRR

D(2) dopamine receptor = D(2) dopamine receptor (Rattus norvegicus, UniProt P61169); assay: Displacement of [3H]U-86170 from Dopamine receptor D2
Chain of D(2) dopamine receptor (P61169 whole entry): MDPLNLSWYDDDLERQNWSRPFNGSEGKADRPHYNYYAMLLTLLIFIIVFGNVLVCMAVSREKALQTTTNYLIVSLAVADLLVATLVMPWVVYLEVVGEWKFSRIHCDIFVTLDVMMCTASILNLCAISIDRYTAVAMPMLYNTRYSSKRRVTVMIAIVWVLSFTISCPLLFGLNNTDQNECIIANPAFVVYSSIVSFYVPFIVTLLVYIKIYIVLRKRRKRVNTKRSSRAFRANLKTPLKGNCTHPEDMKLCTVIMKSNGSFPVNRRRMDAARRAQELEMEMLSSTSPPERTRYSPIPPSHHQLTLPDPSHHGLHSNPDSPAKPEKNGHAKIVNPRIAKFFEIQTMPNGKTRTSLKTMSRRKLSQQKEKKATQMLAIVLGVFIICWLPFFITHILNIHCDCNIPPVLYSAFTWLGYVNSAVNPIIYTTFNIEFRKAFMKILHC
Procedure, shortened: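 Competition binding at cloned D2 receptors expressed in CHO-K1 cells, using the agonist [3H]U86170 (62 Ci/mmol, 2 nM) against 11 dilutions of test compound. IC50 was fitted to a one-site model by nonlinear least squares. Ki was obtained with the Cheng–Prusoff equation.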

Rattus norvegicus [2] = species on record: Rattus norvegicus; assay: (§1) In vitro metabolic stability of the test compound was evaluated after incubation in the presence of freshly isolated rat hepatocytes; assay type: functional, Hepatocyte; set-up: reference not given here
Procedure, shortened: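 Rat hepatocytes were isolated by modified collagenase perfusion and incubated as suspensions (5 million cells/mL) with each compound at three concentrations. Parent loss was followed by HPLC. Initial rates gave apparent Vmax and Km by direct linear plot, with CLint = Vmax/Km. Stability is expressed relative to a reference compound incubated at the same time.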

Rattus norvegicus [3] = species on record: Rattus norvegicus; assay: as §1; assay type: ADME, Hepatocyte
Procedure, shortened: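 Rat hepatocytes were prepared by a modified collagenase perfusion method. Each compound was incubated at three concentrations in suspension at 5 million cells/mL. Initial rates were analysed by direct linear plot to give apparent Vmax and Km, and CLint = Vmax/Km. Rates were measured by HPLC and expressed relative to a reference compound incubated at the same time.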

Rattus norvegicus [4] = assay: (§2) 5-HTP accumulation in limbic system was determined in vivo; assay type: functional
Procedure, shortened: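 Male Sprague–Dawley rats (200–300 g) pretreated with reserpine 5 mg/kg sc 18 h beforehand; test drug given sc in neck, 5 mL/kg, neutral pH. 5-HTP in limbic system measured by HPLC with electrochemical detection.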

Rattus norvegicus [5] = assay: in vivo effects on DA (dopamine) synthesis in cortex was reported after subcutaneous administration to reserpinized rats; assay type: functional, organism-based
Rattus norvegicus [6] = assay: postsynaptic effects was assessed by the increase in the locomotor activity (reversal of reserpine induced hypokinesia) during a 30 min period after subcutaneous administration using photocell motility meters at the dose of 0.2 (mic roM/kg); assay type: functional
Procedure, shortened: (§3)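 Reserpine 5 mg/kg sc was given 18 h before testing to male Sprague–Dawley rats. Test drug was given sc in the neck, and rats were placed singly in photocell motility meters. Accumulated counts were recorded over 30 min (mean, n = 4), with gross behaviour observed throughout. Student's t test was applied.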

Rattus norvegicus [7] = assay: In vivo effects on DA (dopamine) synthesis in corps striatum was reported after subcutaneous administration to reserpinized rats; I = inactive at highest dose 45 umol/kg; assay type: functional, organism-based
Rattus norvegicus [8] = assay: In vivo effects on DA (dopamine) synthesis in corps striatum was reported after subcutaneous administration to reserpinized rats; inactive at a dose of 50; assay type: functional, organism-based
Procedure, shortened: (§4)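 Male Sprague–Dawley rats (200–300 g) given reserpine 5 mg/kg sc 18 h before; compounds sc in neck region, 5 mL/kg. DOPA accumulation in striatum or cortex measured by HPLC with electrochemical detection.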

Rattus norvegicus [9] = assay: in vivo effects on DA (dopamine) synthesis in cortex was reported after subcutaneous administration to reserpinized rats; inactive at a dose of 50; assay type: functional, organism-based; procedure, shortened: as §4
Rattus norvegicus [10] = assay: postsynaptic effects was assessed by the increase in the locomotor activity (reversal of reserpine induced hypokinesia) during a 30 min period after subcutaneous administration using photocell motility meters at the dose of 12.5(mic roM/kg); assay type: ADME, organism-based; conditions: in vivo, sc, 0.5 h; procedure, shortened: as §3
Rattus norvegicus [11] = assay: postsynaptic effects was assessed by the increase in the locomotor activity (reversal of reserpine induced hypokinesia) during a 30 min period after subcutaneous administration using photocell motility meters at the dose of 50(micro M/kg); assay type: ADME, organism-based; conditions: in vivo, sc, 0.5 h; procedure, shortened: as §3
Rattus norvegicus [12] = assay: postsynaptic effects was assessed by the increase in the locomotor activity (reversal of reserpine induced hypokinesia) during a 30 min period after subcutaneous administration using photocell motility meters at the dose of 10(micro M/kg); assay type: ADME, organism-based; conditions: in vivo, sc, 0.5 h
Procedure, shortened: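 Male Sprague–Dawley rats got reserpine 5 mg/kg sc in the neck 18 h before testing. Compound was given sc in the neck (5 mL/kg), and rats were placed singly in photocell motility meters. Accumulated counts were recorded over 30 min, mean ± SEM, n = 4, with Student's t test against reserpinized controls. Testing ran 9 a.m.–1 p.m.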

Rattus norvegicus [13] = assay: as §2; assay type: functional; remark: listed apart in the source
Procedure, shortened: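 Male Sprague–Dawley rats (200–300 g), pretreated with reserpine 5 mg/kg sc 18 h before. Test drug given sc. 5-HTP measured in limbic brain tissue by HPLC with electrochemical detection. Dose–response curves were built from four to six dose levels (n = 4) for each substance and brain area. ED50 reported in μmol/kg sc.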

Rattus norvegicus [14] = assay: postsynaptic effects was assessed by the increase in the locomotor activity (reversal of reserpine induced hypokinesia) during a 30 min period after subcutaneous administration using photocell motility meters at the dose of 3.1(micr oM/kg); assay type: ADME, organism-based; conditions: in vivo, sc, 0.5 h; procedure, shortened: as §3
Rattus norvegicus [15] = assay: in vivo effects on DA (dopamine) synthesis in cortex was reported after subcutaneous administration to reserpinized rats; inactive at a dose of 3.1; assay type: functional, organism-based
Rattus norvegicus [16] = assay: In vivo effects on DA (dopamine) synthesis in corps striatum was reported after subcutaneous administration to reserpinized rats; inactive at a dose of 3.1; assay type: functional, organism-based

Compound	Ki [1]	Ki (D(2) dopamine receptor)	Metabolic stability (Rattus norvegicus [2])	further results
CC(C)CN1CC[C@H]2c3c(cccc3C(N)=O)CC[C@H]21	42 nM	> 1000 nM	0.23	
CCCN(CCC)C1CCc2cccc(O)c2C1 (configuration not stated) [8-OH-DPAT]		86 nM		Metabolic stability (Rattus norvegicus [3]): 0.16; ED50 (Rattus norvegicus [4]): 0.052 µmol/kg; ED50 (Rattus norvegicus [5]): inactive; Locomotor activity (Rattus norvegicus [6]): 66; ED50 (Rattus norvegicus [7]): inactive
COCCN1CC[C@H]2c3c(cccc3C(N)=O)CC[C@H]21	129 nM	> 1000 nM	0.58	
CCN1CC[C@H]2c3c(Br)cccc3CC[C@H]21	11 nM	34 nM		
NC(=O)c1cccc2c1[C@@H]1CCN(CCCCl)[C@@H]1CC2	15 nM	> 1000 nM		Metabolic stability (Rattus norvegicus [3]): 0.22
CN1CC[C@H]2c3c(Br)cccc3CC[C@H]21	24 nM	41 nM		
C#CCN1CC[C@H]2c3c(cccc3C(N)=O)CC[C@H]21	48 nM	> 1000 nM	0.37	
ClCCCN1CC[C@H]2c3c(Br)cccc3CC[C@H]21	12 nM	73 nM		
CCCN1CC[C@H]2c3c(cccc3C(=O)NCc3ccccc3)CC[C@H]21	22 nM	> 1000 nM	0.16	ED50 (Rattus norvegicus [8]): inactive; ED50 (Rattus norvegicus [4]): 7 µmol/kg; ED50 (Rattus norvegicus [9]): inactive; Locomotor activity (Rattus norvegicus [10]): 41
Brc1cccc2c1[C@@H]1CCN(CC3CC3)[C@@H]1CC2	4.7 nM	119 nM		
C=CCNC(=O)c1cccc2c1[C@@H]1CCN(CCC)[C@@H]1CC2	2.2 nM	> 1000 nM	0.4	ED50 (Rattus norvegicus [8]): inactive; ED50 (Rattus norvegicus [4]): 0.8 µmol/kg; ED50 (Rattus norvegicus [9]): inactive; Locomotor activity (Rattus norvegicus [11]): 82
C=CCCN1CC[C@H]2c3c(Br)cccc3CC[C@H]21	34 nM	55 nM		
CCCNC(=O)c1cccc2c1[C@@H]1CCN(CCC)[C@@H]1CC2	52 nM	> 1000 nM		ED50 (Rattus norvegicus [8]): inactive; ED50 (Rattus norvegicus [9]): inactive; Locomotor activity (Rattus norvegicus [12]): 58; ED50 (Rattus norvegicus [13]): 4 µmol/kg
CCCCN1CC[C@H]2c3c(Br)cccc3CC[C@H]21	45 nM	75 nM		
CCCC(=O)c1cccc2c1[C@@H]1CCN(CCC)[C@@H]1CC2	0.7 nM	22 nM	0.05	Locomotor activity (Rattus norvegicus [14]): 631; ED50 (Rattus norvegicus [13]): 0.26 µmol/kg; ED50 (Rattus norvegicus [15]): inactive; ED50 (Rattus norvegicus [16]): inactive
